Results gathered from unrelated publications.
Protocols differ between the studies behind these lines.
Sample: plasma

SMILES | host | route | dose | notes | half-life
CCCCC(=O)Nc1ccc(-c2ccc3ncn(CCC)c(=O)c3c2)cn1 | male rat | oral | 10 mg/kg |  | 1.09 h
[2H]C([2H])([2H])NC(=O)c1cc(Oc2ccc(NC(=O)Nc3ccc(Cl)c(C(F)(F)F)c3)cc2)ccn1 | rat | oral | 40 mg/kg | single dose | 23.2 h
Cc1cc(S(=O)(=O)NC2CC(N3CCN(CC4CCN(c5cccc6c5n(C)c(=O)n6C5CCC(=O)NC5=O)CC4)C4(CC4)C3)C2)ccc1Nc1ncc(C(F)(F)F)c(N2CCC[C@](C)(O)C2)n1 (some centres unmarked) | rat | intravenous | 2 mg/kg |  | 3.5 h
CCCCCCCCCC(=O)N[C@@H](Cc1c[nH]c2ccccc12)C(=O)N[C@H](CC(N)=O)C(=O)N[C@@H](CC(=O)O)C(=O)N[C@@H]1C(=O)NCC(=O)N[C@@H](CCCN)C(=O)N[C@@H](CC(=O)O)C(=O)N[C@H](C)C(=O)N[C@@H](CC(=O)O)C(=O)NCC(=O)N[C@H](CO)C(=O)N[C@@H]([C@H](C)CC(=O)O)C(=O)N[C@@H](CC(=O)c2ccccc2N)C(=O)O[C@@H]1C | male Wistar rat | subcutaneous | 125 mg/kg | single dose | 2.6 h
CC[C@@H]([C@H](C)O)n1ncn(-c2ccc(N3CCN(c4ccc(OC[C@@H]5CO[C@@](Cn6cncn6)(c6ccc(F)cc6F)C5)cc4)CC3)cc2)c1=O | Sprague-Dawley rat | oral | 40 mg/kg |  | 15.7 h
COc1cc(-c2cc(C(C)=O)n3ccccc23)c(OC)cc1Cn1ccnc1 | male Sprague-Dawley rat | intravenous | 5 mg/kg |  | 0.75 h
COCC(=O)N1CCC[C@H](C(=O)NCc2nc(-c3ccccc3)cs2)C1 | male Sprague-Dawley rat | intravenous | 1 mg/kg |  | 6 h
[2H]c1cc(C)c(NC(=O)c2cnc(Nc3cc(N4CCCCC4)nc(C)n3)s2)c(Cl)c1 | male Sprague-Dawley rat | intravenous | 1 mg/kg |  | 1.7 h
Cc1cc(S(=O)(=O)N[C@H]2CC[C@H](N3CCN(CC4CCN(c5cccc6c5n(C)c(=O)n6C5CCC(=O)NC5=O)CC4)CC3)CC2)ccc1Nc1ncc(C(F)(F)F)c(N2CCC[C@](C)(O)C2)n1 (some centres unmarked) | rat | intravenous | 2 mg/kg |  | 4.3 h
CNC(=O)c1cc(Oc2ccc(NC(=O)Nc3ccc(Cl)c(C(F)(F)F)c3)cc2)ccn1 | male Sprague-Dawley rat | oral | 100 mg/kg | single dose | 13.8 h
C[C@]1(O)CCCN(c2nc(Nc3ccc(S(=O)(=O)N[C@H]4CC[C@H](CN5CCN(c6ccc(C7CCC(=O)NC7=O)cc6F)CC5)CC4)cc3F)ncc2C(F)(F)F)C1 (some centres unmarked) | rat | intravenous | 2 mg/kg |  | 3.7 h
CC(C)(N)COCC(=O)N1CCC[C@H](C(=O)NCc2nc(-c3ccc(C(F)(F)F)cc3)cs2)C1 | male Sprague-Dawley rat | oral | 3 mg/kg |  | 7.3 h
CONC(=O)c1cccc2c1cc(C)n2-c1nc2c(c(NCc3ccccc3)n1)CCCN2 | male Sprague-Dawley rat | intravenous | 1 mg/kg | single dose | 3.13 h
C[C@]1(O)CCCN(c2nc(Nc3ccc(S(=O)(=O)N[C@@H]4CCN(CC5CCN(c6ccc(C7CCC(=O)NC7=O)cc6F)CC5)C[C@H]4F)cc3F)ncc2C(F)(F)F)C1 (some centres unmarked) | rat | intravenous | 2 mg/kg |  | 5.1 h
NCCOCC(=O)N1CCC[C@H](C(=O)NCc2nc(-c3ccc(C(F)(F)F)cc3)cs2)C1 | male Sprague-Dawley rat | intravenous | 1 mg/kg |  | 4.4 h
C[C@H]1Oc2cc(cnc2N)-c2c(nn(C)c2C#N)CN(C)C(=O)c2ccc(F)cc21 | male Sprague-Dawley rat | oral | 10 mg/kg | single dose | 8.82 h

SMILES | host | route | dose | notes | half-life
CCN(CC)Cc1ccc2cc(COC(=O)Nc3ccc(C(=O)NO)cc3)ccc2c1 | male Sprague-Dawley rat | oral | 10 mg/kg |  | 19.7 h
COc1ccc(-c2coc3cc(O)cc(O)c3c2=O)cc1 | rat | intravenous | 2 mg/kg |  | 0.19 h
Cc1nc(Nc2ncc(C(=O)Nc3c(C)cccc3Cl)s2)cc(N2CC[C@@H](N)C2)n1 | male Sprague-Dawley rat | intravenous | 1 mg/kg |  | 2.8 h
Cc1cc2c(C(N)=O)cccc2n1-c1nc2c(c(NCc3ccccc3)n1)CCCN2 | male Sprague-Dawley rat | oral | 10 mg/kg | single dose | 1.2 h
CCOCC(=O)N1CCC[C@H](C(=O)NCc2nc(-c3ccc(C#N)nc3)cs2)C1 | male Sprague-Dawley rat | intravenous | 1 mg/kg |  | 1.8 h
Cc1cc(S(=O)(=O)NC2CC(N3CCN(CC4CCN(c5ccc(NC6CCC(=O)NC6=O)cc5C)CC4)CC3)C2)ccc1Nc1ncc(C(F)(F)F)c(N2CCC[C@](C)(O)C2)n1 (some centres unmarked) | rat | intravenous | 2 mg/kg |  | 5.3 h
CCONC(=O)N1CCC[C@H](C(=O)NCc2nc(-c3ccc(C#N)cc3)cs2)C1 | male Sprague-Dawley rat | intravenous | 1 mg/kg |  | 2.2 h
O=C1CCC(N2Cc3cc(C4CCN(Cc5ccccc5)CC4)ccc3C2=O)C(=O)N1 (centres unmarked) | male Sprague-Dawley rat | oral | 3 mg/kg |  | 1.31 h
COc1nc(-c2cccc(-c3ccccc3)c2C)ccc1CNCCNC(=O)CCCCCCCCCCC(=O)N1CCN(CCNC(=O)c2cc3c(=O)n4cccc(C)c4nc3n(CCc3cccs3)c2=N)CC1 | male Sprague-Dawley rat | intravenous | 2 mg/kg |  | 5.8 h
C=CC(=O)N1CCC[C@@H](n2nc(-c3ccc(Oc4ccccc4)cc3)c3c(N)ncnc32)C1 | male Wistar rat | oral | 40 mg/kg |  | 2.5 h
CNS(=O)(=O)c1ccc(Nc2ncc(C(F)(F)F)c(N3CCC(C)(O)CC3)n2)c(C)c1 | rat | intravenous | 2 mg/kg |  | 0.7 h
CCOCC(=O)N1CCC[C@H](C(=O)NCc2nc(-c3ccc(C)nc3)cs2)C1 | male Sprague-Dawley rat | oral | 3 mg/kg |  | 1.9 h
CNS(=O)(=O)c1ccc(Nc2ncc(C(F)(F)F)c(N3CCC[C@](C)(O)C3)n2)c(C)c1 | rat | intravenous | 2 mg/kg |  | 0.8 h
C1=C/COCc2cc(ccc2OCCN2CCCC2)Nc2nccc(n2)-c2cccc(c2)COC/1 | male Sprague-Dawley rat | oral | 36 mg/kg |  | 12.1 h
C[C@]1(O)CCCN(c2nc(Nc3ccc(S(=O)(=O)N[C@H]4CC[C@H](CN5CCN(c6ccc(C7CCC(=O)NC7=O)c(F)c6)CC5)CC4)cc3F)ncc2C(F)(F)F)C1 (some centres unmarked) | rat | intravenous | 2 mg/kg |  | 6 h
COCC(=O)N1CCC[C@H](C(=O)NCc2nc(-c3ccc(C#N)cc3)cs2)C1 | male Sprague-Dawley rat | intravenous | 1 mg/kg |  | 1.5 h
